Reference: ChEMBL document CHEMBL1146852, “Synthesis and pharmacological characterization of novel fluorescent histamine H2-receptor ligands derived from aminopotentidine” (Bioorg Med Chem Lett, 2006)
pEC50: −log10 of the molar value.

Tests used:
Format in all cases: functional
Histamine H2 receptor [1] = biological target: T1, Histamine H2 receptor (Homo sapiens, UniProt P25021); assay: Binding affinity to human H2R expressed in sf9 cells by adenylyl cyclase assay
[2] = Antagonist activity at guinea pig H2R-Gsalpha fusion protein expressed in sf9 cells by GTPase assay; settings: Cavia porcellus
Outline: (§1)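 Inhibition of histamine-stimulated high-affinity GTP hydrolysis in Sf9 membranes expressing hH2R-Gsα or gpH2R-Gsα fusion proteins. KB came from non-linear curve fitting. Means SD of three experiments.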

[3] = Antagonist activity at human H2R-Gsalpha fusion protein expressed in sf9 cells by GTPase assay; outline: as §1
[4] = biological target: Histamine H2 receptor (Cavia porcellus) (UniProt P47747); assay: Binding affinity to guinea pig H2R expressed in sf9 cells by adenylyl cyclase assay
Histamine H2 receptor (Cavia porcellus), sequence (P47747 whole entry, the tested form may be a part): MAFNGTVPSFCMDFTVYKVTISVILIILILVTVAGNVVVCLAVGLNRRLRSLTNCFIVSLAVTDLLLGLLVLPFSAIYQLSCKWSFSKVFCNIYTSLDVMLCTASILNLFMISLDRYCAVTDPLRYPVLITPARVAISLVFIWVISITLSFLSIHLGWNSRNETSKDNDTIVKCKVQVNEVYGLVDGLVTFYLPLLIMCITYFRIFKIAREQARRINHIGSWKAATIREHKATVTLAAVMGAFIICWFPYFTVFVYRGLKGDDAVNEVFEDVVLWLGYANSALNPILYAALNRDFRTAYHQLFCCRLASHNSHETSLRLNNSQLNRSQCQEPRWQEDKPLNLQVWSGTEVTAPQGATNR

[5] = Ratio of antagonist activity at human H2R-Gsalpha fusion protein to guinea pig H2R-Gsalpha fusion protein expressed in sf9 cells
[6] = biological target: Histamine H1 receptor (Homo sapiens) (UniProt P35367); assay: Antagonist activity at human recombinant H1R expressed in sf9 cells assessed as inhibition of histamine-stimulated GTP hydrolysis
Histamine H1 receptor (Homo sapiens), sequence (P35367 whole entry): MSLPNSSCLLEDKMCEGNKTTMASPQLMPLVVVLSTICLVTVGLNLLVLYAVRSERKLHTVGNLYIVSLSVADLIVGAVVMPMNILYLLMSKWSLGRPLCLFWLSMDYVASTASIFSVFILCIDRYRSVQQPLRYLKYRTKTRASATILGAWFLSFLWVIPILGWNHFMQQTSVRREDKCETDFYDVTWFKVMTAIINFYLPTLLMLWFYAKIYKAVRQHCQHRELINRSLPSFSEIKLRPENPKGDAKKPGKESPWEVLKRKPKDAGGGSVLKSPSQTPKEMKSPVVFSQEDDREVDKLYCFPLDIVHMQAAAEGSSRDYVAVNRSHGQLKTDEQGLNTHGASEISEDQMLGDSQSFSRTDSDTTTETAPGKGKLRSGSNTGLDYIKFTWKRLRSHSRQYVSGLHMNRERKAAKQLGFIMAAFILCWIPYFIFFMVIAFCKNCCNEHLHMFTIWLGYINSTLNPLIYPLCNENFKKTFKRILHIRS

Histamine H2 receptor [7] = biological target: T1, Histamine H2 receptor; assay: Agonist activity at human H2R relative to histamine
Outline: (§2)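 GTPase activity in Sf9 insect cell membranes expressing hH2R-GsαS or gpH2R-GsαS fusion proteins. Curves were fitted by non-linear regression. Means SD of three experiments.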

[8] = biological target: Histamine H2 receptor (Cavia porcellus) (UniProt P47747); assay: Agonist activity at guinea pig H2R relative to histamine; outline: as §2
Histamine H2 receptor [9] = biological target: Histamine H2 receptor (Cavia porcellus, UniProt P47747); assay: Agonist activity at guinea pig H2R; outline: as §2
Histamine H2 receptor (Cavia porcellus, UniProt P47747), sequence (P47747 whole entry): as the sequence (P47747 whole entry, the tested form may be a part) above

Histamine H2 receptor [10] = biological target: T1, Histamine H2 receptor; assay: Agonist activity at human H2R; outline: as §2

T1 sequence (P25021 whole entry, the tested form may be a part): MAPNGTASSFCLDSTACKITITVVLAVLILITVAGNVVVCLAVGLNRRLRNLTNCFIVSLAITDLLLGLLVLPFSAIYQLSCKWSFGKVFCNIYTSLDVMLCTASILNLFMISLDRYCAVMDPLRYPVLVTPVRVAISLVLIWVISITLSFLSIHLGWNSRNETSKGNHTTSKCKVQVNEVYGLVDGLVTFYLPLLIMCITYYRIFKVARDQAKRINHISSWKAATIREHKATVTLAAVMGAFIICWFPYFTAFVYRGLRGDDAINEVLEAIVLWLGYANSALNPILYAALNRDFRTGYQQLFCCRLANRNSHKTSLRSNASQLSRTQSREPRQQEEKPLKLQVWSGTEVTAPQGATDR

Structure (SMILES)	Kb (Histamine H2 receptor [1]) [nM]	Kb [2] [nM]	Kb [3] [nM]	Kb [4] [nM]	Ratio [5]	Kb [6] [µM]	Activity (Histamine H2 receptor [1]; filed as partial agonist)	Efficacy (Histamine H2 receptor [7]) [%]	Activity ([4]; filed as partial agonist)	Efficacy [8] [%]	pEC50 (Histamine H2 receptor [9])	pEC50 (Histamine H2 receptor [10])
N#CN/C(=N\CCCCCCN)NCCCOc1cccc(CN2CCCCC2)c1	2500	75	1800	33	24	> 30	–	–	–	–	–	–
CC1(C)C(/C=C/C=C/C=C2/N(CCCCCC(=O)NCC/N=C(\NC#N)NCCCOc3cccc(CN4CCCCC4)c3)c3ccccc3C2(C)C)=[N+](CCCCS(=O)(=O)[O-])c2ccccc21	–	58	47	–	0.81	> 30	Partial agonist	58	Partial agonist	65	–	–
N#CN/C(=N\CCN)NCCCOc1cccc(CN2CCCCC2)c1	–	2300	9300	–	4.04	> 30	–	–	–	–	–	–
CC1(C)C(=CC=CC=CC2=[N+](CCCCS(=O)(=O)[O-])c3ccccc3C2(C)C)N(CCCCCC(=O)NCCN=C(NC#N)NCCCOc2cccc(CN3CCCCC3)c2)c2ccccc21	–	–	–	–	–	–	–	–	–	–	7.05	6.80
N#CN/C(=N\CCNC(=O)c1ccc(N)cc1)NCCCOc1cccc(CN2CCCCC2)c1.O=C(O)C(=O)O [AMINOPOTENTIDINE OXALATE]	–	280	220	–	0.79	–	–	–	–	–	–	–
N#CN/C(=N\CCCCCCNC(=O)CCCCCNC(=O)COc1ccc(/C=C/C2=[N+]3C(=Cc4ccc(-c5ccc[nH]5)n4[B-]3(F)F)C=C2)cc1)NCCCOc1cccc(CN2CCCCC2)c1	–	190	260	–	1.37	> 30	–	–	–	–	–	–
NCCCOc1cccc(CN2CCCCC2)c1	–	6800	15000	–	2.2	> 30	–	–	–	–	–	–
O=C(CCCCCNC(=O)COc1ccc(/C=C/C2=[N+]3C(=Cc4ccc(-c5ccc[nH]5)n4[B-]3(F)F)C=C2)cc1)NCCCOc1cccc(CN2CCCCC2)c1	–	150	640	–	4.27	> 30	–	–	–	–	–	–
